Screening results from PubChem BioAssay.
Only some compounds are listed: those with a hit (about 1.5% of all), similar ones and a draw of the others.
Statin myotox sup = suppression of simvastatin myotoxicity; 330,000 compounds, 0.78% hits; rescue of ATP level, % at 7.49 µM; C2C12 myotubes + simvastatin, ATP luminescence, 48 h; scaled: DMSO 0, geranylgeraniol control 100;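 active = mean ATP rescue above about 67%, or every replicate alone reaching that limit, limit read from the data, passing the limit was not always enough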;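 note: myotubes were challenged with 10 µM simvastatin during compound exposure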
Mot1-301 SUMO = blocks SUMOylation pathway, rescuing yeast Mot1-301 growth; S. cerevisiae Mot1-301 growth rescue, ATP luminescence, 38.5C; percent above DMSO median, 100 means doubled; growth rescue, % at 18.8 µM; 320,000 compounds, 1% hits; AID 2716;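 active = every valid replicate shows activation above 250% relative to neutral control wells; inactive = the rest, any valid replicate at or below 250%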;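 note: OY570 slx delta 5 strain wells were the positive control but not used for scaling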
Cneo AK release = Cryptococcus neoformans lysis via adenylate kinase release; C. neoformans lysis, adenylate kinase release luminescence, 4 h; normalised: neutral wells 0, clomiphene wells 100; lysis activity, % at 15 µM; 360,000 compounds, 0.2% hits; AID 651654;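 active = mean lysis activity across replicates of at least 80%, whatever share of replicates individually reach that level; inactive = mean lysis activity below 80%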
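Assay system: C. neoformans cells. Amount: yeast cell density of 5 × 10^6 cells/mL. Technique: AK luminescence. Buffer or medium: YPD. Times: static 4 h at 37 °C with compound, 1 h detection. Dosing: single-point compound dose. Read-out: lysis from increased AK signal.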
Mot1 SUMO dose = SUMO pathway inhibitors in yeast Mot1-301 growth. S. cerevisiae Mot1-301 galactose growth, ATP luminescence, 24 h; -100 = growth of slx-deleted rescue strain. growth activity, percent, % at 42 µM. 2,300 tested, under 10 active. shares compounds with Mot1-301 SUMO;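 active = Signal drops as the depositor expects, and the fitted half-maximal dose is no more than ten times the top valid tested dose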;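 note: more negative values mean stronger growth rescue toward the control strain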
Active calls of the source: *; . = not tested or not shown; + = active, no number.

SMILES	Statin myotox sup	Mot1-301 SUMO	Cneo AK release	Mot1 SUMO dose
COc1ccc(C2=C(N)c3ccccc3C2=O)cc1	-60	457*	-2	-2
COc1ccccc1NC(=O)N[C@@H]1CC[C@H](CC(=O)N[C@@H](C)c2ccccc2)O[C@H]1CO	-2	.	-14	.
Cc1ccc(F)cc1NS(=O)(=O)c1ccc(Cl)s1	-47	378*	0	1
C[C@@H]1CN([C@H](C)CO)S(=O)(=O)c2ccc(-c3cncnc3)cc2O[C@@H]1CN(C)C(=O)Cc1ccccc1	-11	.	50	.
CC(C)C12CN3CC(C(C)C)(CN(C1)C3c1ccccc1O)C2=O (configuration not stated)	11	75	-1	.
Cc1cc(C(=O)Nc2ccc3c(c2)C(=O)N(C)[C@@H]2CC[C@H](CC(=O)N[C@H](C)c4ccccc4)O[C@H]2CO3)no1	20	.	9	.
C[C@@H]1CCCCO[C@@H](CN(C)C(=O)Cc2ccccc2)[C@H](C)CN([C@@H](C)CO)C(=O)c2cc(NC(=O)Nc3ccccc3)ccc2O1	.	.	-3	.
CCOc1ccc(/C=N/NS(=O)(=O)c2ccc(C)cc2)cc1OC	30	+	-2	2
CC(C)OC(=O)N(C)C[C@H]1OCc2ccccc2-c2c(n(C)c3ccccc23)C(=O)N([C@H](C)CO)C[C@@H]1C	.	.	2	.
CC1=CC2=NC(=O)/C(=C\c3cc(C)n(-c4ccccc4)c3C)C(=N)N2O1	10	511*	4	-1
CCN1CCCC(NC(=O)c2scc3c2CCCC3)C1 (configuration not stated)	15	659*	1	0
C[C@H]1CN([C@@H](C)CO)S(=O)(=O)c2ccc(C3=CCCC3)cc2O[C@H]1CN(C)CC1CCOCC1	4	.	0	.
CCOC(=O)c1ccc(NC(=S)NCCCN2CCOCC2)cc1	.	622*	.	0
CN1c2ccc(C#Cc3cccnc3)cc2[C@H]2[C@H](CCN2S(=O)(=O)c2ccc(F)cc2)[C@H]1CO	-54	.	-1	.
CC1C=NC(S(=O)(=O)N2CC[C@@H]3[C@H]2c2cc(-c4ccccc4)ccc2N(C)[C@H]3CO)=N1 (some centres not stated)	15	.	58	.
COCC(=O)Nc1ccc2c(c1)OC[C@@H](C)N(Cc1cncnc1)C[C@@H](C)[C@@H](OC)CN(C)C2=O	-6	.	.	.
O=C(Nc1nccs1)[C@@H]1[C@@H](CO)[C@@H]2Cn3c(cccc3=O)[C@@H]2N1C(=O)C1CCCCC1	24	.	0	.
CNC(=O)C[C@H]1CC[C@H]2[C@@H](COc3ccc(NC(=O)Nc4ccc(C)cc4)cc3C(=O)N2C)O1	10	.	6	.
O=C(CSc1nnnn1C1CC2CCC1C2)Nc1ccnc2ccccc12 (configuration not stated)	.	775*	-2	0
CCC(C)N(C(=O)COc1ccccc1C(=O)NCc1ccccc1)C1CCS(=O)(=O)C1 (configuration not stated)	-16	-12	-4	.
Cc1noc(C)c1S(=O)(=O)Nc1ccc2c(c1)C(=O)N([C@@H](C)CO)C[C@@H](C)[C@@H](CN(C)C(=O)NC1CCCCC1)OCCCC[C@@H](C)O2	47	.	-1	.
C[C@@H]1CN([C@@H](C)CO)C(=O)c2cc(NC(=O)CCN3CCOCC3)ccc2O[C@H]1CN(C)Cc1ccc(Cl)c(Cl)c1	-18	.	56	.
Cc1sc2ncn(C(C)C(=O)OC3CCCCC3)c(=O)c2c1C (configuration not stated)	.	379*	-2	0
O=S(=O)(Nc1cccc2cn[nH]c12)c1ccc(F)cc1	3	790*	-4	1
C[C@H](CO)N1C[C@H](C)[C@@H](CN(C)C(=O)C2CC2)Oc2cc(C#CCN(C)C)ccc2S1(=O)=O	-26	.	.	.
SMILES	Statin myotox sup	Mot1-301 SUMO	Cneo AK release	Mot1 SUMO dose
Cc1ccc2c(c1)N(CC(=O)NCC1CCCO1)C(=O)C(C)O2 (configuration not stated)	.	522*	1	0
CO[C@H](CN(C)S(=O)(=O)c1cccc(Cl)c1)[C@@H](C)CN([C@H](C)CO)S(=O)(=O)c1cccc(Cl)c1	-22	.	47	.
COCCOC(=O)N1C(=O)[C@@]2(c3cc(C#CCCO)ccc31)[C@H](c1ccccc1OCCO)N1[C@H](c3ccccc3)[C@H](c3ccccc3)OC(=O)[C@H]1[C@@H]2C(=O)N1CCN(c2ncccn2)CC1	.	.	47	.
O=S(=O)(N[C@@H]1CC[C@@H](CCNS(=O)(=O)c2ccccc2Cl)O[C@@H]1CO)c1ccccc1	0	.	46	.
O=C(N[C@H]1CC[C@@H](CCNS(=O)(=O)Cc2ccccc2)O[C@@H]1CO)c1ccccc1F	7	.	-2	.
O=C(NCCc1ccccc1)C1CCN(C(=O)c2ccc([N+](=O)[O-])cc2)CC1	.	2	.	.
CCCNC(=O)N1C[C@H](C)[C@@H](OC)CN(C)C(=O)c2cc(NC(=O)C3CCC3)ccc2OC[C@H]1C	2	.	.	.
CO[C@H]1CN(C)C(=O)c2cc(NS(C)(=O)=O)ccc2OC[C@@H](C)N(CC2CCCCC2)C[C@H]1C	-5	.	49	.
COCC(C)n1c(SCC(=O)NNC(=O)c2ccccc2)nc2ccccc2c1=O (configuration not stated)	7	439*	0	0
CO[C@H]1CN(C)C(=O)c2ccc(NC(C)=O)cc2OC[C@H](C)N(C(=O)c2ccccn2)C[C@H]1C	-7	.	1	.
C[C@@H]1CCCCO[C@@H](CN(C)C(=O)CCC(F)(F)F)[C@H](C)CN([C@@H](C)CO)C(=O)c2cc(NS(=O)(=O)c3ccccc3)ccc2O1	.	.	8	.
CC(=O)c1cccc(NC(=O)CN(c2cccc(F)c2)S(C)(=O)=O)c1	111*	682*	-1	0
O=S(=O)(N[C@H]1CC[C@H](CCn2cc(-c3cccc(F)c3)nn2)O[C@H]1CO)c1ccc(F)cc1	7	.	3	.
Cc1ccc(NS(=O)(=O)c2ccc(NC(=O)C3CCCO3)cc2)cc1 (configuration not stated)	3	469*	-1	0
S=C1NC2(CCCCCC2)N=C1c1ccccc1	-6	48	61	.
O=C(Nc1ccc2c(c1)OCO2)c1cc(C2CC2)on1	2	19	-3	.
C[C@@H]1CN([C@@H](C)CO)C(=O)c2cc(NC(=O)C3CC3)ccc2O[C@H]1CN(C)Cc1ccc(-c2ccccc2)cc1	32	.	6	.
S=C(Nc1ccccc1Cl)N1CCOCC1	.	651*	.	1
COc1ccc(-n2c3c(cc(C(=O)NCC(=O)c4ccccc4)c2=O)C(=O)CC(C)(C)C3)cc1	-7	443*	-6	0
C[C@H](CO)N1C[C@H](C)[C@@H](CN(C)C(=O)C2CCOCC2)Oc2ncc(C#CC(C)(C)O)cc2C1=O	-3	.	7	.
C[C@@H]1CN([C@H](C)CO)C(=O)c2cc(NC(=O)CCCN(C)C)ccc2O[C@@H](C)CCCCO[C@H]1CN(C)S(=O)(=O)c1ccccc1	.	.	-6	.
O=C(COC(=O)c1cc(-c2ccc(Cl)s2)nc2ccccc12)NCc1ccco1	.	174	.	.
N#Cc1cccc(NC(=O)CSc2n[nH]c(=O)[nH]c2=O)c1	3	652*	-2	1
COc1ccccc1S(=O)(=O)N[C@@H]1CC[C@H](CC(=O)NCc2cccc(F)c2)O[C@@H]1CO	8	.	6	.
CCCN(C)C[C@@H]1OCCCC[C@@H](C)Oc2ccc(NS(=O)(=O)c3ccc(F)cc3)cc2C(=O)N([C@H](C)CO)C[C@@H]1C	9	.	0	.
COc1ccc(C(=O)Nn2c(SCC(=O)NCc3ccccc3)nc3ccccc3c2=O)cc1	.	+	-6	0
Cc1ccc(S(=O)(=O)Nc2ccc3c(c2)C(=O)N([C@@H](C)CO)C[C@H](C)[C@H](CN(C)S(=O)(=O)c2c(C)noc2C)OCCCC[C@@H](C)O3)cc1	.	.	2	.
O=C(N/C(=C/c1ccc2c(c1)OCO2)C(=O)N1CCOCC1)c1cccs1	2	765*	-2	-1
CCCN1C[C@H](C)[C@H](OC)CN(C)C(=O)c2cc(NC(=O)c3cccc(F)c3)ccc2OC[C@H]1C	12	.	4	.
COc1ccc(C2C(C(C)=O)=C(O)C(=O)N2CCO)c(OC)c1 (configuration not stated)	8	893*	-3	1
